Test results reported in ChEMBL document CHEMBL2321668, “Aromatic bis-N-hydroxyguanidinium derivatives: synthesis, biophysical, and biochemical evaluations” (J Med Chem, 2013).
Where a name gives a salt, the structure may show the parent alone. The source made the active and inactive calls. The calls are words filed in the database; no cut-off is given here.

Legend:
HL-60 [1] = experiment: Cytotoxicity against human HL60 cells assessed as reduction in cell viability after 72 hrs by Alamar blue assay; format: functional, cell-based; conditions: HL-60, 72 h
Procedure, shortened: (§1)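 HL-60 cells in log phase, 4 × 10^4 cells/well in RPMI/10% FBS, were treated with a 1:100 dilution of aqueous stocks (1% ddH2O vehicle), final 1–100 μM, for 72 h at 37 °C. AlamarBlue was added for 4.5 h in the dark and fluorescence read at 544/590 nm. Viability is blank-corrected and given as % of vehicle. IC50 comes from sigmoidal dose–response fits. Triplicate wells, at least three experiments.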

HL-60 [2] = experiment: Cell cycle arrest in human HL60 cells assessed as accumulation at S phase at 50 uM after 48 hrs by flow cytometric analysis (reference value: 24.29 +/- 1.37%); format: functional
HL-60 [3] = experiment: Cell cycle arrest in human HL60 cells assessed as accumulation at Gn phase at 50 uM after 48 hrs by flow cytometric analysis (reference value: 3.02 +/- 0.56%); format: functional
HL-60 [4] = experiment: Cell cycle arrest in human HL60 cells assessed as accumulation at S phase at 50 uM by flow cytometric analysis; format: functional, cell-based; conditions: TDE = time-dependent effect
HL-60 [5] = experiment: Cell cycle arrest in human HL60 cells assessed as accumulation at G2/M phase at 50 uM after 24 hrs by flow cytometric analysis (reference value: 16.73 +/- 0.59%); format: functional
[6] = Cytotoxicity against human Kelly cells assessed as reduction in cell viability after 72 hrs by Alamar blue assay; format: functional, cell-based
Procedure, shortened: (§2)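 Kelly neuroblastoma cells in RPMI/10% FBS, 6000/well, were preincubated 24 h, then given a 1:100 dilution of aqueous stocks (1% ddH2O vehicle) for 72 h at 37 °C. AlamarBlue was added for 4.5 h in the dark and fluorescence read at 544/590 nm. Viability is blank-corrected and given as % of vehicle. IC50 comes from a sigmoidal fit. Triplicate wells, at least three experiments.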

HL-60 [7] = experiment: Cell cycle arrest in human HL60 cells assessed as accumulation at Gn phase at 50 uM after 24 hrs by flow cytometric analysis (reference value: 2.96 +/- 0.79%); format: functional
HL-60 [8] = experiment: Cell cycle arrest in human HL60 cells assessed as accumulation at preG1 phase at 50 uM after 24 hrs by flow cytometric analysis (reference value: 0.81 +/- 0.11%); format: functional
HL-60 [9] = experiment: Cell cycle arrest in human HL60 cells assessed as accumulation at G0/G1 phase at 50 uM after 24 hrs by flow cytometric analysis (reference value: 56.05 +/- 1.40%); format: functional
Salmonidae = experiment: Binding affinity to salmon sperm DNA assessed as change in melting temperature at 15 uM by thermal denaturation assay
[10] = Cytotoxicity against human Kelly cells assessed as reduction in cell viability 40 uM after 72 hrs by Alamar blue assay; format: functional; procedure, shortened: as §2
HL-60 [11] = experiment: Cell cycle arrest in human HL60 cells assessed as accumulation at preG1 phase at 50 uM by flow cytometric analysis; format: functional, cell-based; conditions: TDE = time-dependent effect
HL-60 [12] = experiment: Cell cycle arrest in human HL60 cells assessed as accumulation at preG1 phase at 50 uM after 72 hrs by flow cytometric analysis (reference value: 2.21 +/- 0.57%); format: functional
[13] = Cytotoxicity against human Kelly cells assessed as reduction in cell viability 50 uM after 72 hrs by Alamar blue assay; format: functional; procedure, shortened: as §2
HL-60 [14] = experiment: Cell cycle arrest in human HL60 cells assessed as accumulation at preG1 phase at 50 uM after 48 hrs by flow cytometric analysis (reference value: 1.41 +/- 0.32%); format: functional
HL-60 [15] = experiment: Cell cycle arrest in human HL60 cells assessed as accumulation at S phase at 50 uM after 24 hrs by flow cytometric analysis (reference value: 24.46 +/- 1.15%); format: functional
HL-60 [16] = experiment: Cell cycle arrest in human HL60 cells assessed as accumulation at G0/G1 phase at 50 uM after 72 hrs by flow cytometric analysis (reference value: 59.5 +/- 1.50%); format: functional
HL-60 [17] = experiment: Cell cycle arrest in human HL60 cells assessed as accumulation at G0/G1 phase at 50 uM by flow cytometric analysis; format: functional, cell-based; conditions: TDE = time-dependent effect
HL-60 [18] = experiment: Cell cycle arrest in human HL60 cells assessed as accumulation at G0/G1 phase at 50 uM after 48 hrs by flow cytometric analysis (reference value: 58.77 +/- 2.33%); format: functional
HL-60 [19] = experiment: Cell cycle arrest in human HL60 cells assessed as accumulation at G2/M phase at 50 uM after 48 hrs by flow cytometric analysis (reference value: 11.35 +/- 1.05%); format: functional
HL-60 [20] = experiment: Cell cycle arrest in human HL60 cells assessed as accumulation at G2/M phase at 50 uM by flow cytometric analysis; format: functional, cell-based; conditions: TDE = time-dependent effect
[21] = Cytotoxicity against human Kelly cells assessed as reduction in cell viability 100 uM after 72 hrs by Alamar blue assay; format: functional; procedure, shortened: as §2
HL-60 [22] = experiment: Cell cycle arrest in human HL60 cells assessed as accumulation at Gn phase at 50 uM after 72 hrs by flow cytometric analysis (reference value: 3.43 +/- 0.48%); format: functional
HL-60 [23] = experiment: Cell cycle arrest in human HL60 cells assessed as accumulation at G2/M phase at 50 uM after 72 hrs by flow cytometric analysis (reference value: 10.53 +/- 0.81%); format: functional
HL-60 [24] = experiment: Cell cycle arrest in human HL60 cells assessed as accumulation at S phase at 50 uM after 72 hrs by flow cytometric analysis (reference value: 23.58 +/- 1.38%); format: functional
HL-60 [25] = experiment: Cell cycle arrest in human HL60 cells assessed as accumulation at Gn phase at 50 uM by flow cytometric analysis; format: functional, cell-based; conditions: TDE = time-dependent effect
MCF7 [26] = experiment: Cytotoxicity against human MCF7 cells assessed as reduction in cell viability after 72 hrs by Alamar blue assay; format: functional, cell-based; conditions: MCF7, 72 h
Procedure, shortened: (§3)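 MCF-7 cells in MEM/10% FBS with nonessential amino acids, 10,000/well, were preincubated 24 h, then treated for 72 h at 37 °C with a 1:100 dilution of aqueous stocks (1% ddH2O vehicle). AlamarBlue was added for 4.5 h in the dark and fluorescence read at 544/590 nm. Viability is blank-corrected and given as % of vehicle. IC50 comes from a sigmoidal dose–response fit. Triplicate wells, at least three experiments.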

[27] = Cytotoxicity against human Kelly cells assessed as reduction in cell viability 30 uM after 72 hrs by Alamar blue assay; format: functional; procedure, shortened: as §2
MCF7 [28] = experiment: Cytotoxicity against human MCF7 cells assessed as reduction in cell viability at 100 uM after 72 hrs by Alamar blue assay; format: functional; procedure, shortened: as §3
[29] = Dissociation constant, pKa of the compound; format: physicochemical
DNA = experiment: Binding affinity to calf thymus DNA assessed as change in melting temperature; format: nucleic-acid assay; conditions: Bos taurus
HL-60 [30] = experiment: Cytotoxicity against human HL60 cells assessed as reduction in cell viability at 100 uM after 72 hrs by Alamar blue assay; format: functional, cell-based; procedure, shortened: as §1
[31] = Binding affinity to poly(dA-dT)2 (unknown origin) assessed as change in melting temperature

Cl.N/C(=N\O)Nc1ccc(Sc2ccc(N/C(N)=N/O)cc2)cc1
IC50 (HL-60 [1]): 46.4 µM | Activity (HL-60 [2]): 21.71% | Activity (HL-60 [3]): 1.94% | Activity (HL-60 [4]): tde | Activity (HL-60 [5]): 14.57% | IC50 [6]: 8.6 µM | Activity (HL-60 [7]): 2.35% | Activity (HL-60 [8]): 1.53% | Activity (HL-60 [9]): 55.9% | ΔTm (Salmonidae): 1 °C | Activity [10]: 93.9% | Activity (HL-60 [11]): tde | Activity (HL-60 [12]): 22.2% | Activity [13]: 95% | Activity (HL-60 [14]): 6.44% | Activity (HL-60 [15]): 25.85% | Activity (HL-60 [16]): 44.8% | Activity (HL-60 [17]): tde | Activity (HL-60 [18]): 56.62% | Activity (HL-60 [19]): 10.78% | Activity (HL-60 [20]): tde | Activity [21]: 96.8% | Activity (HL-60 [22]): 2.1% | Activity (HL-60 [23]): 14.54% | Activity (HL-60 [24]): 15.99% | Activity (HL-60 [25]): tde | IC50 (MCF7 [26]): > 100 µM | Activity [27]: 79.4% | Activity (MCF7 [28]): 23.1%

Cl.N/C(=N\O)Nc1ccc(Oc2ccc(N/C(N)=N/O)cc2)cc1
IC50 (HL-60 [1]): 65.5 µM | IC50 [6]: 12.2 µM | ΔTm (Salmonidae): 1 °C | Activity [10]: 86.4% | Activity [13]: 89.9% | Activity [21]: 95.8% | IC50 (MCF7 [26]): 45.2 µM | Activity [27]: 76.2% | Activity (MCF7 [28]): 53% | pKa [29]: 8.3

N/C(=N\O)c1ccc(OCCCCCOc2ccc(/C(N)=N/O)cc2)cc1
ΔTm (DNA): 0.2 °C

N/C(=N\O)Nc1ccc(NC(=O)c2ccc(N/C(N)=N/O)cc2)cc1
ΔTm (Salmonidae): 1 °C

N/C(=N\O)Nc1ccc(C(=O)c2ccc(N/C(N)=N/O)cc2)cc1
IC50 (HL-60 [1]): > 100 µM | ΔTm (Salmonidae): 0 °C | Activity (HL-60 [30]): inactive

Cl.N/C(=N\O)Nc1ccc(Cc2ccc(N/C(N)=N/O)cc2)cc1
IC50 (HL-60 [1]): 71.3 µM | ΔTm (Salmonidae): 0 °C | IC50 (MCF7 [26]): > 100 µM | Activity (MCF7 [28]): 29.8%

N=C(N)c1ccc(OCCCCCOc2ccc(C(=N)N)cc2)cc1
ΔTm (DNA): 10.7 °C

N/C(=N\O)Nc1ccc(CCc2ccc(N/C(N)=N/O)cc2)cc1
ΔTm (Salmonidae): 0 °C

N=C(N)c1ccc(-c2ccc(-c3ccc(C(=N)N)cc3)o2)cc1 [FURAMIDINE HYDROCHLORIDE]
IC50 (HL-60 [1]): 77.6 µM | IC50 [6]: 27.4 µM | ΔTm [31]: 26.2 °C | IC50 (MCF7 [26]): 92.8 µM | pKa [29]: 10.4
